Laboratory results published in paper PMC3766433 (Journal of neurochemistry, 2013).

Experiments:
Assay type in all cases: binding
Munc13-1 C1 (WT) [1] = target: Munc13-1 C1 (WT) (Rattus norvegicus, UniProt Q62768, E582H); experiment: intrinsic fluorescence quenching, logistic fit
In short: (§1)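 GST-fused Munc13-1 C1 domain (wild type or Glu-582 mutant) was expressed in E. coli BL21 DE3 gold, affinity-purified and thrombin-cleaved. Protein was held at 1 μM in 50 mM Tris, 100 mM NaCl, pH 7.4. Alcohols were added neat or from a 0.25 M DMSO stock, at 1–250, 1–150 or 1–5 mM depending on the alcohol. After 15 min incubation, samples were excited at 280 nm. Emission at 348–350 nm was buffer-corrected and fitted to a logistic equation; runs were done in triplicate.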

Munc13-1 C1 (WT) [2] = target: Munc13-1 C1 (WT) (Rattus norvegicus, UniProt Q62768, E582A); experiment: intrinsic fluorescence quenching, logistic fit
In short: as §1

Munc13-1 C1 (WT) [3] = target: T1, Munc13-1 C1 (WT) (Rattus norvegicus, UniProt Q62768); experiment: intrinsic fluorescence quenching, logistic fit
In short: as §1

Munc13-1 C1 (WT) [4] = target: Munc13-1 C1 (WT) (Rattus norvegicus, UniProt Q62768, E582L); experiment: intrinsic fluorescence quenching, logistic fit
In short: as §1

Munc13-1 C1 (WT) [5] = target: T1, Munc13-1 C1 (WT); experiment: photolabeling, LC-MS/MS; conditions: covalent (photoaffinity), site Glu-582

EC50 (Munc13-1 C1 (WT) [1]) | EC50 (Munc13-1 C1 (WT) [2]) | EC50 (Munc13-1 C1 (WT) [3]) | EC50 (Munc13-1 C1 (WT) [4]) | Compound | photolabeling, LC-MS/MS; fluorescence quenching (Munc13-1 C1 (WT) [5])
1.1 ± 0.07 mM | 2.6 ± 0.2 mM | 0.7 ± 0.03 mM | 3.3 ± 0.06 mM | CCCCCCCCO [Octanol] | 
75.3 ± 1.9 mM | 59.9 ± 0.9 mM | 25.8 ± 1.1 mM | 70.5 ± 1.8 mM | CCCCO [Butanol] | 
 |  |  |  | CC1(CCO)N=N1 [3-azibutanol] | 3-azibutanol labeled the Munc13-1 C1 at the Glu-582 site
 |  | 51.7 ± 2.8 mM |  | CCO [Ethanol] | 
